Source: PubChem (several laboratories)
Rows were chosen to be rich in hits. Some 2% of all compounds tested hit in one or more screens of this group.
Myeloid diff 2: induction of myeloid progenitor differentiation, primary screen, cell-based, flow cytometry, MLPCN library; ER-HoxA9 myeloid progenitors, lysozyme-GFP differentiation; calls only at 10 µM; 360,000 tested, 1% active; AID 624256, 2012;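 active = normalized GFP-positive differentiation at or above the plate's own cutoff, the solvent-only control mean plus 3 SD; inconclusive = no clear call, values can overlap the other calls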;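 note: cells exposed to compound for four days before flow analysis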
NR2E3 ag-1: NR2E3 agonists in two-hybrid cells, primary screen, cell-based, luminescence, CHO-S, Gal4-NCOR/VP16-NR2E3 | luciferase | Photoreceptor-specific nuclear receptor (Homo sapiens), Q9Y5X4 | 360,000 tested, 0.35% active | inhibition of corepressor binding, % at 3.98 µM | AID 602229, 2012;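 active = inhibition above the mean of all tested compounds plus 3 SD, cut at about 70% in these data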;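 note: 0% = DMSO with NR2E3 transfected cells and 100% = cells lacking NR2E3 construct; higher means lower luciferase signal from less NR2E3 corepressor binding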
Target sequence (Q9Y5X4 whole entry, looked up, the tested form may be a part): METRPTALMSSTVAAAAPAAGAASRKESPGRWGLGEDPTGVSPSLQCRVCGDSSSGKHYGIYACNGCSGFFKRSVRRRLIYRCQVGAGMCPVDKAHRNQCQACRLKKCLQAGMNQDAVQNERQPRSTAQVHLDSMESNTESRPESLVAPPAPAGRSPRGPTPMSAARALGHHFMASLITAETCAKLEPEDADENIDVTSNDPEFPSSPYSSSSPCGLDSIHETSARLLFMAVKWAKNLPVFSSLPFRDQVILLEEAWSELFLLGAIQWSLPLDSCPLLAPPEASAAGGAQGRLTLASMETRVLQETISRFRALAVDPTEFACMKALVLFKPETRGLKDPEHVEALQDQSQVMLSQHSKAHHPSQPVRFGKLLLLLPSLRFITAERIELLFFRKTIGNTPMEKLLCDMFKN
NR2E3 ag-2: inhibitors of NR2E3-RetCOR corepressor binding, primary screen, NR2E3 agonist project, biochemical, TR-FRET, GST-NR2E3, biotin-RetCOR; Photoreceptor-specific nuclear receptor (Homo sapiens), Q9Y5X4; inhibition of corepressor binding, % at 4.78 µM; 1536-well; 320,000 tested, 0.12% active; AID 2300, 2010;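 active = percent inhibition above the cutoff of mean plus 3 SD of all tested compounds, set per screening campaign, cut at about 20% in these data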;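 note: 0% = DMSO wells and 100% = biotin wells as full block of FRET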
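Material: NR2E3–RetCOR corepressor complex / Amount: 1.35 nM GST-NR2E3 / Medium: Tris pH 7.5 / Compound: single nominal compound dose of 4.8 µM / Incubation: 5 h at 4 °C / Technique: TR-FRET, Eu(K)-anti-GST donor, streptavidin-D2 acceptor, ex 340, em 617/671 nm / Read-out basis: percent loss of FRET ratio relative to control wells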
GAA850 FXN act: FXN promoter activators, primary screen, cell-based, luciferase luminescence, HEK293 lucGAA850 | AID 540364, 2011 | activation, % at 6 µM | 360,000 tested, 0.56% active | HEK293 lucGAA850 FXN promoter luciferase reporter, 24 h; percent of 10 µM SAHA response;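 active = activation above the average of all compounds screened plus 3 SD, cutoff fixed separately per campaign, cut at about 7.5% in these data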;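 note: 0% = DMSO wells and 100% = 10 µM SAHA wells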
T cell HTS: modulators of CD8 T cell-vesicle binding, primary screen, mouse 2C CD8+ T cells, flow cytometry | 2C CD8+ T cell-vesicle binding; hits give low values | 330,000 tested, 0.068% active | AID 2052, 2009 | response (vesicle binding), % at 7 µM;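 active = response, share of CD8 T cells binding vesicles, and their 90th percentile fluorescence all below set limits, cut at about 80% in these data, passing the limit was not always enough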;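 note: values below 100% mean blocked vesicle binding to the CD8+ T cells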
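System: murine 2C transgenic CD8+ T lymphocytes; also added: QL9-loaded Drosophila micro-vesicles; times: binding 1.5 h at 37 °C; measured by: flow cytometry, PE anti-B7-1 (FL2) versus Alexa647 anti-CD8 (FL8), PFA-fixed; control set: Peptide-free naked vesicles (low) and QL9 vesicles with 0.7% DMSO vehicle (high)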
GAA30 counter: GAA30 FXN promoter activators, confirmation, counter-screen for GAA850 frataxin promoter activator project, cell-based, luminescence, HEK293, lucGAA30, triplicate; 1,900 tested, 66% active; shares compounds with GAA850 FXN act; HEK293 lucGAA30 FXN promoter luciferase, 24 h; DMSO = 0%, 5 µM ipriflavone = 100%; activation, % at 6 µM;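 active = mean activation above the mean of solvent-only control wells plus 3 SD, cut at about 22% in these data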;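 note: counterscreen of GAA850 promoter hits where activity marks nonselective or luminescence artifacts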
FXN GAA850 conf: FXN GAA850 promoter activators in reporter cells, confirmation, cell-based, luminescence, HEK293 lucGAA850, triplicate. AID 588351, 2011. activation, % at 6 µM. 1,900 tested, 86% active. shares compounds with GAA850 FXN act. HEK293 lucGAA850 FXN promoter luciferase reporter, 24 h; 100% = activation by SAHA;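 active = mean activation above a set limit taken from the primary screen, cut at about 8% in these data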;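 note: 0% = DMSO wells and 100% = 10 µM SAHA wells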
NR2E3 ag confirm: NR2E3 agonist confirmation in cells, cell-based, luminescence, CHO-S two-hybrid. inhibition, % at 3.98 µM. shares compounds with NR2E3 ag-1. CHO-S mammalian two-hybrid NR2E3-NCOR, luciferase luminescence. 2,300 tested, 51% active;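 active = average inhibition above a cutoff equal to the mean inhibition of all tested compounds plus one SD, cut at about 70% in these data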;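 note: 0% = DMSO in NR2E3 cells and 100% = DMSO in cells lacking NR2E3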
VP16 counter: GAL4-VP16 reporter modulators, confirmation, counter-screen for NR2E3 agonist project, cell-based, luminescence, CHO-S, high throughput | 2,300 tested, 29% active | CHO-S GAL4-VP16 luciferase reporter | inhibition, % at 3.98 µM | AID 624379, 2012 | shares compounds with NR2E3 ag-1;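 active = mean inhibition above a cutoff equal to the average over all tested compounds plus one standard deviation, cut at about 70% in these data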;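 note: luciferase from a UAS reporter driven by GAL4-VP16 transactivation; 0% = DMSO with VP16-transfected cells and 100% = DMSO with cells lacking VP16; higher means less reporter light so more repression of VP16 activity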
Myeloid diff CP1: inducers of myeloid progenitor differentiation, confirmation, cell-based, GFP/Mac1 flow cytometry, cherry pick 01 | shares compounds with Myeloid diff 2 | ER-HoxA9 myeloid progenitors, GFP/Mac1 double-positive flow | calls only | 2,300 tested, 2% active;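 active = share of green or green-and-red cells above 9 and 9% in run 1 or 4 and 3% in run 2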
GFP autofluor: counter-screen for myeloid differentiation promoters: compound fluorescence. shares compounds with Myeloid diff 2. ER-HoxA9 myeloid progenitors, no estrogen, GFP autofluorescence flow cytometry; vehicle wells 0%, positive control 100%. fluorescence response, % (test concentration not listed). 2,300 tested, 7.4% active. AID 651707;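 active = over 5% cells positive for green fluorescent reporter, or over 2% positive for both it and APC stain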;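 note: range taken on the double positive population between DMSO and positive control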
* = called active by the depositor; i = inactive; ? = inconclusive; nt = no result given; + = active, no number.

SMILES	Myeloid diff 2	NR2E3 ag-1	NR2E3 ag-2	GAA850 FXN act	T cell HTS	NR2E3 ag confirm	VP16 counter	others
O=C(Nc1ccc2c(c1)OCO2)c1cc(-c2ccc(O)cc2)on1	i	-47	-8	4	236	nt	nt
COc1nc(N)nc(NC23CC4CC(CC(C4)C2)C3)n1	i	-20	6	9.2*	618	nt	nt	GAA30 counter=57*;FXN GAA850 conf=20*
Cc1nn(-c2ccccc2)c2sc(C(=O)NNC(=O)COc3cccc4ccccc34)cc12	i	-22	5	-2	i	nt	nt
O=C(CCCn1c(=S)[nH]c2cc3c(cc2c1=O)OCO3)N1CCN(c2ncccn2)CC1	i	-3	1	0	476	nt	nt	Myeloid diff CP1=i;GFP autofluor=0
O=C(CN1CCN(c2ccc(F)cc2)CC1)Nc1cc(C(F)(F)F)ccc1Cl	i	8	2	-2	330	nt	nt	Myeloid diff CP1=i;GFP autofluor=1
COC(C[C@@H]1O[C@H]1[C@@H](O)COCc1ccccc1)OC	i	-6	nt	1	nt	nt	nt
CN(C)C(=S)N=c1ssc(=S)n1Cc1cccnc1	i	86*	nt	12*	nt	-24	-24	GAA30 counter=1;FXN GAA850 conf=12*
Cc1ccc(-c2csc3ncnc(SCC(=O)Nc4nnc(C)s4)c23)cc1	i	-9	2	-2	402	nt	nt
O=C(Nc1ccccc1O)c1ccc(NS(=O)(=O)c2cccc3cccnc23)cc1	i	-74	1	20*	175	nt	nt	GAA30 counter=56*;FXN GAA850 conf=73*;Myeloid diff CP1=i;GFP autofluor=0
CCCC(C)Sc1nc2c([nH]1)c(=S)n(C)c(=O)n2C (configuration not stated)	i	82*	nt	10*	nt	44	5	GAA30 counter=15;FXN GAA850 conf=18*
O=C(N/N=C/c1ccc(O)cc1)c1ccc(COc2cc(Cl)ccc2Cl)o1	i	54	2	2	404	42	-17
N#CC1=C(S)N(c2ccccc2)C(c2ccc(-c3cc(Cl)ccc3Cl)o2)NC1=O (configuration not stated)	i	-38	1	0	261	nt	nt	Myeloid diff CP1=i;GFP autofluor=0
Cc1ccc(F)c(S(=O)(=O)NC(=O)C2(C)CCN2C(=O)Cc2ccccc2)c1 (configuration not stated)	i	-21	nt	0	nt	nt	nt
Cc1ccc(C)c(NC(=S)c2ccccn2)c1	i	54	1	13*	276	-20	-75	GAA30 counter=78*;FXN GAA850 conf=28*
COc1cc2nc(=S)n3[nH]c(CCn4nc(C)cc4C)nc3c2cc1OC	i	85*	-1	19*	923	9	-14	GAA30 counter=32*;FXN GAA850 conf=17*
Cc1ccc(NC(=O)c2ccc(NCCCN3CCC(C)CC3)c([N+](=O)[O-])c2)cc1F	i	26	0	2	276	nt	nt	Myeloid diff CP1=i;GFP autofluor=0
